Results as given in ChEMBL document CHEMBL5724801, “EUbOPEN Chemogenomics Library - Multiplex” (2024).
Several values for one entry are separate records, joined by “and”; a condition that tells them apart may be missing. Equal values may be shown once.

Test system: U2OS
Experiment: Multiplex assay against U2OS
Format: toxicity, cell-based
Details: human
Method in brief: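 Cells were classed with CellPathfinder machine-learning gating, first as Hoechst high-intensity objects or normal cells, then (normal cells) as healthy, pyknosed or fragmented nuclei, and finally (pyknosed cells) as mitotic or apoptotic. Staining of live cells at seeding used Hoechst33342, BioTracker Green Microtubule Cytoskeleton Dye, MitoTracker Red and Annexin V Alexa Fluor 680, with imaging on a CQ1 microscope at 37°C and 5% CO2 after compound addition. Tubulin, mitochondrial-mass and membrane-permeability phenotypes are per cents of healthy-nucleus cells.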

[1] = 12 h, 1 µM, compound concentration 1 uM
[2] = 12 h, 10 µM, compound concentration 10 uM
[3] = 24 h, 1 µM, compound concentration 1 uM
[4] = 24 h, 10 µM, compound concentration 10 uM
[5] = 48 h, 1 µM, compound concentration 1 uM
[6] = 48 h, 10 µM, compound concentration 10 uM

SMILES: COc1ccc(CC(=O)NC(N/C(=N/C#N)Nc2cccc3ncccc23)C(C)(C)C)cc1OC (configuration not stated)
- Population Apoptotic (%) [1]: 40.91% and 47.06%
- Population Fragmented Nuclei (%) [1]: 2.4% and 0.62%
- Population Healthy Nuclei (%) [1]: 91.73% and 88.89%
- Population Hoechst High Intensity Objects (%) [1]: 0%
- Population Membrane Permeable-Phenotype (%) [1]: 1.16% and 5.56%
- Population Mitochondria Different-Phenotype (%) [1]: 0.87% and 4.86%
- Population Mitotic Cells (%) [1]: 59.09% and 52.94%
- Population Normal (%) [1]: 100%
- Population Pyknosed Nuclei (%) [1]: 5.87% and 10.49%
- Population Tubulin-Different-Phenotype (%) [1]: 0.87% and 0.69%
- Total Cell Count [1]: 375 and 162
- Population Apoptotic (%) [2]: 51.35% and 40%
- Population Fragmented Nuclei (%) [2]: 1.67% and 2.27%
- Population Healthy Nuclei (%) [2]: 88.02% and 82.58%
- Population Hoechst High Intensity Objects (%) [2]: 0%
- Population Membrane Permeable-Phenotype (%) [2]: 1.27% and 3.67%
- Population Mitochondria Different-Phenotype (%) [2]: 0.63% and 8.26%
- Population Mitotic Cells (%) [2]: 48.65% and 60%
- Population Normal (%) [2]: 100%
- Population Pyknosed Nuclei (%) [2]: 10.31% and 15.15%
- Population Tubulin-Different-Phenotype (%) [2]: 1.58% and 0.92%
- Total Cell Count [2]: 359 and 132
- Population Apoptotic (%) [3]: 33.33% and 61.54%
- Population Fragmented Nuclei (%) [3]: 1.96% and 2.31%
- Population Healthy Nuclei (%) [3]: 85.66% and 85.65%
- Population Hoechst High Intensity Objects (%) [3]: 0%
- Population Membrane Permeable-Phenotype (%) [3]: 1.15% and 3.78%
- Population Mitochondria Different-Phenotype (%) [3]: 0.46% and 6.49%
- Population Mitotic Cells (%) [3]: 66.67% and 38.46%
- Population Normal (%) [3]: 100%
- Population Pyknosed Nuclei (%) [3]: 12.38% and 12.04%
- Population Tubulin-Different-Phenotype (%) [3]: 0.92% and 0%
- Total Cell Count [3]: 509 and 216
- Population Apoptotic (%) [4]: 35.56% and 50%
- Population Fragmented Nuclei (%) [4]: 1.44% and 1.79%
- Population Healthy Nuclei (%) [4]: 89.32% and 87.5%
- Population Hoechst High Intensity Objects (%) [4]: 0%
- Population Membrane Permeable-Phenotype (%) [4]: 1.61% and 2.04%
- Population Mitochondria Different-Phenotype (%) [4]: 0.46% and 4.08%
- Population Mitotic Cells (%) [4]: 64.44% and 50%
- Population Normal (%) [4]: 100%
- Population Pyknosed Nuclei (%) [4]: 9.24% and 10.71%
- Population Tubulin-Different-Phenotype (%) [4]: 2.07% and 0.68%
- Total Cell Count [4]: 487 and 168
- Population Apoptotic (%) [5]: 60.47% and 47.73%
- Population Fragmented Nuclei (%) [5]: 1.92% and 2.62%
- Population Healthy Nuclei (%) [5]: 88.91% and 85.86%
- Population Hoechst High Intensity Objects (%) [5]: 0%
- Population Membrane Permeable-Phenotype (%) [5]: 0.36% and 2.13%
- Population Mitochondria Different-Phenotype (%) [5]: 0.36% and 2.74%
- Population Mitotic Cells (%) [5]: 39.53% and 52.27%
- Population Normal (%) [5]: 100%
- Population Pyknosed Nuclei (%) [5]: 9.17% and 11.52%
- Population Tubulin-Different-Phenotype (%) [5]: 0.96% and 0.61%
- Total Cell Count [5]: 938 and 382
- Population Apoptotic (%) [6]: 53.62% and 57.5%
- Population Fragmented Nuclei (%) [6]: 3.32% and 2.81%
- Population Healthy Nuclei (%) [6]: 89.53% and 83.16%
- Population Hoechst High Intensity Objects (%) [6]: 0%
- Population Membrane Permeable-Phenotype (%) [6]: 0.93% and 3.38%
- Population Mitochondria Different-Phenotype (%) [6]: 0.35% and 2.53%
- Population Mitotic Cells (%) [6]: 46.38% and 42.5%
- Population Normal (%) [6]: 100%
- Population Pyknosed Nuclei (%) [6]: 7.15% and 14.04%
- Population Tubulin-Different-Phenotype (%) [6]: 1.62% and 0.84%

SMILES: C=CC(=O)N1CCC[C@@H](n2nc(C(=O)Nc3ccc(CC(=O)N(C)C)c(C)c3C)c3c(N)ncnc32)C1
- Population Apoptotic (%) [1]: 31.58% and 48.15%
- Population Fragmented Nuclei (%) [1]: 2.15% and 3.28%
- Population Healthy Nuclei (%) [1]: 88.76% and 81.97%
- Population Hoechst High Intensity Objects (%) [1]: 0%
- Population Membrane Permeable-Phenotype (%) [1]: 1.08% and 0.67%
- Population Mitochondria Different-Phenotype (%) [1]: 0.54% and 8.67%
- Population Mitotic Cells (%) [1]: 68.42% and 51.85%
- Population Normal (%) [1]: 100%
- Population Pyknosed Nuclei (%) [1]: 9.09% and 14.75%
- Population Tubulin-Different-Phenotype (%) [1]: 1.08% and 0%
- Total Cell Count [1]: 418 and 183
- Population Apoptotic (%) [2]: 42.86% and 45.45%
- Population Fragmented Nuclei (%) [2]: 1.65% and 3.24%
- Population Healthy Nuclei (%) [2]: 88.47% and 84.86%
- Population Hoechst High Intensity Objects (%) [2]: 0.23% and 0%
- Population Mitotic Cells (%) [2]: 57.14% and 54.55%
- Population Normal (%) [2]: 99.77% and 100%
- Population Pyknosed Nuclei (%) [2]: 9.88% and 11.89%
- Population Tubulin-Different-Phenotype (%) [2]: 0.27% and 3.82%
- Total Cell Count [2]: 426 and 185
- Population Apoptotic (%) [3]: 37.21% and 57.14%
- Population Fragmented Nuclei (%) [3]: 1.84% and 1.69%
- Population Healthy Nuclei (%) [3]: 90.24% and 83.47%
- Population Hoechst High Intensity Objects (%) [3]: 0.18% and 0%
- Population Membrane Permeable-Phenotype (%) [3]: 0.41% and 2.54%
- Population Mitochondria Different-Phenotype (%) [3]: 0.41% and 6.6%
- Population Mitotic Cells (%) [3]: 62.79% and 42.86%
- Population Normal (%) [3]: 99.82% and 100%
- Population Pyknosed Nuclei (%) [3]: 7.92% and 14.83%
- Population Tubulin-Different-Phenotype (%) [3]: 1.02% and 0%
- Total Cell Count [3]: 544 and 236
- Population Apoptotic (%) [4]: 57.14% and 50%
- Population Fragmented Nuclei (%) [4]: 2.56% and 2.27%
- Population Healthy Nuclei (%) [4]: 87.18% and 86.82%
- Population Hoechst High Intensity Objects (%) [4]: 0%
- Population Membrane Permeable-Phenotype (%) [4]: 1.47% and 8.38%
- Population Mitotic Cells (%) [4]: 42.86% and 50%
- Population Normal (%) [4]: 100%
- Population Pyknosed Nuclei (%) [4]: 10.26% and 10.91%
- Population Tubulin-Different-Phenotype (%) [4]: 0.84% and 2.62%
- Total Cell Count [4]: 546 and 220
- Population Apoptotic (%) [5]: 38.38% and 67.35%
- Population Fragmented Nuclei (%) [5]: 2.8% and 4.6%
- Population Healthy Nuclei (%) [5]: 87.64% and 82.86%
- Population Hoechst High Intensity Objects (%) [5]: 0%
- Population Membrane Permeable-Phenotype (%) [5]: 0.66% and 2.16%
- Population Mitochondria Different-Phenotype (%) [5]: 0.11% and 7.41%
- Population Mitotic Cells (%) [5]: 61.62% and 32.65%
- Population Normal (%) [5]: 100%
- Population Pyknosed Nuclei (%) [5]: 9.56% and 12.53%
- Population Tubulin-Different-Phenotype (%) [5]: 0.66% and 0.31%
- Total Cell Count [5]: 1036 and 391
- Population Apoptotic (%) [6]: 50.48% and 54.35%
- Population Fragmented Nuclei (%) [6]: 1.98% and 2.5%
- Population Healthy Nuclei (%) [6]: 87.11% and 83.12%
- Population Hoechst High Intensity Objects (%) [6]: 0.1% and 0.31%
- Population Membrane Permeable-Phenotype (%) [6]: 1.07% and 3.01%
- Population Mitochondria Different-Phenotype (%) [6]: 0.12% and 6.02%
- Population Mitotic Cells (%) [6]: 49.52% and 45.65%
- Population Normal (%) [6]: 99.9% and 99.69%
- Population Pyknosed Nuclei (%) [6]: 10.91% and 14.37%
- Population Tubulin-Different-Phenotype (%) [6]: 0.95% and 1.5%
- Total Cell Count [6]: 963 and 321

SMILES: Cc1c(-c2cc(-c3ccccc3Cl)no2)cnn1C1CCNCC1.Cl
- Population Apoptotic (%) [1]: 35.85% and 50%
- Population Fragmented Nuclei (%) [1]: 2.99% and 1.04%
- Population Healthy Nuclei (%) [1]: 85.68% and 82.29%
- Population Hoechst High Intensity Objects (%) [1]: 0%
- Population Membrane Permeable-Phenotype (%) [1]: 0.5% and 3.8%
- Population Mitochondria Different-Phenotype (%) [1]: 0% and 8.86%
- Population Mitotic Cells (%) [1]: 64.15% and 50%
- Population Normal (%) [1]: 100%
- Population Pyknosed Nuclei (%) [1]: 11.32% and 16.67%
- Population Tubulin-Different-Phenotype (%) [1]: 1.5% and 1.9%
- Total Cell Count [1]: 468 and 192
- Population Apoptotic (%) [2]: 35.61% and 27.88%
- Population Fragmented Nuclei (%) [2]: 0.94% and 2.96%
- Population Healthy Nuclei (%) [2]: 57.68% and 20%
- Population Hoechst High Intensity Objects (%) [2]: 0%
- Population Membrane Permeable-Phenotype (%) [2]: 28.26% and 22.22%
- Population Mitotic Cells (%) [2]: 64.39% and 72.12%
- Population Normal (%) [2]: 100%
- Population Pyknosed Nuclei (%) [2]: 41.38% and 77.04%
- Population Tubulin-Different-Phenotype (%) [2]: 85.87% and 88.89%
- Total Cell Count [2]: 319 and 135
- Population Apoptotic (%) [3]: 37.5% and 39.02%
- Population Fragmented Nuclei (%) [3]: 2.05% and 3.23%
- Population Healthy Nuclei (%) [3]: 87.85% and 80.24%
- Population Hoechst High Intensity Objects (%) [3]: 0%
- Population Membrane Permeable-Phenotype (%) [3]: 0.18% and 2.01%
- Population Mitochondria Different-Phenotype (%) [3]: 0.18% and 7.54%
- Population Mitotic Cells (%) [3]: 62.5% and 60.98%
- Population Normal (%) [3]: 100%
- Population Pyknosed Nuclei (%) [3]: 10.09% and 16.53%
- Population Tubulin-Different-Phenotype (%) [3]: 1.08% and 1.51%
- Total Cell Count [3]: 634 and 248
- Population Apoptotic (%) [4]: 38.83% and 47.71%
- Population Fragmented Nuclei (%) [4]: 2.56% and 6.16%
- Population Healthy Nuclei (%) [4]: 49.23% and 19.18%
- Population Hoechst High Intensity Objects (%) [4]: 0% and 0.68%
- Population Membrane Permeable-Phenotype (%) [4]: 21.88% and 17.86%
- Population Mitotic Cells (%) [4]: 61.17% and 52.29%
- Population Normal (%) [4]: 100% and 99.32%
- Population Pyknosed Nuclei (%) [4]: 48.21% and 74.66%
- Population Tubulin-Different-Phenotype (%) [4]: 79.17% and 60.71%
- Total Cell Count [4]: 390 and 147
- Population Apoptotic (%) [5]: 42.02% and 57.78%
- Population Fragmented Nuclei (%) [5]: 2.39% and 2.74%
- Population Healthy Nuclei (%) [5]: 86.66% and 84.93%
- Population Hoechst High Intensity Objects (%) [5]: 0%
- Population Membrane Permeable-Phenotype (%) [5]: 1.59% and 2.58%
- Population Mitochondria Different-Phenotype (%) [5]: 0.11% and 7.74%
- Population Mitotic Cells (%) [5]: 57.98% and 42.22%
- Population Normal (%) [5]: 100%
- Population Pyknosed Nuclei (%) [5]: 10.95% and 12.33%
- Population Tubulin-Different-Phenotype (%) [5]: 2.23% and 3.55%
- Total Cell Count [5]: 1087 and 365
- Population Apoptotic (%) [6]: 59.43% and 95.93%
- Population Fragmented Nuclei (%) [6]: 1.36% and 2.17%
- Population Hoechst High Intensity Objects (%) [6]: 0.68% and 0%
- Population Normal (%) [6]: 99.32% and 100%
- Population Pyknosed Nuclei (%) [6]: 55.33% and 89.13%
- Population Tubulin-Different-Phenotype (%) [6]: 49.21% and 50%
